Published values collected from several papers.
Target: Serine/threonine-protein kinase VRK1 (VRK1, Homo sapiens, UniProt Q99986)
Residues used in one study (Q99986 1-396): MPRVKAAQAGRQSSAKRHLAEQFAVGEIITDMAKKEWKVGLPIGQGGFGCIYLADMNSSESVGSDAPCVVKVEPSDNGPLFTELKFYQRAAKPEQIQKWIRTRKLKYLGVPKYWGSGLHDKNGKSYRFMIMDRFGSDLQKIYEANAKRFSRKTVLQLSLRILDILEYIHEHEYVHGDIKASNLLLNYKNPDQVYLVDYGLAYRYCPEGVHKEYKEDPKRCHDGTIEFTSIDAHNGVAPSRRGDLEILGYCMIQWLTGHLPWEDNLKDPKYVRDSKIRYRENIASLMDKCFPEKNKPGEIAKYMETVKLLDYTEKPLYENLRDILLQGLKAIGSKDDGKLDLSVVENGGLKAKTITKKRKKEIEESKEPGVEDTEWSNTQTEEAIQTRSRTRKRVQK

With `COc1cc(Cl)c(C(=O)N[C@@H](CN[C@H]2CC[C@@H](N)CC2)Cc2ccc(C#N)cc2)cc1-c1ccc(CN[C@H](C)c2ccc(C)cc2)o1` the remaining activity was 93% (enzyme activity; inhibitor; 1 µM).
With `O=C1Nc2ccc(Cl)cc2C1=Cc1cc(Cl)c(O)c(Cl)c1` the remaining signal was 80.6% (cell-free assay; 0.5 µM).
For `O=C(Nc1cnn(-c2csc(C(=O)NC3COC3)c2)c1)Nc1ccccc1Cl`, the remaining activity was 109% (enzyme activity; inhibitor; 5 µM).
For `CC(C)(C)c1nc(-c2cccc(NS(=O)(=O)c3c(F)cccc3F)c2F)c(-c2ccnc(N)n2)s1`, the remaining activity was 77% (enzyme activity; inhibitor; radiometric; 1 µM).
For `CC(C)(O)[C@H]1CC[C@H](Nc2ccc3ncc(-c4cccc(C(F)(F)F)c4)n3n2)CC1`, the remaining activity was 74.9% (enzyme activity; inhibitor; 1 µM).
The ΔTm of `Cn1c2c(Cl)c(Cl)ccc2c2cn[nH]c(=O)c21` is reported as 0 °C (thermal stability; DSF; 10 µM).
`CN1CC(Oc2cnc(C#N)cc2-c2ccn3nc(NC(=O)C4CC4)cc3c2)C1` has an inhibition of -1% (enzyme activity; inhibitor; 1 µM).
`N#CC1c2c([nH]c3c(Cl)c(Cl)ccc23)C(=O)NC12CCCCC2` (racemic) has a ΔTm of 0.1 °C (thermal stability; DSF; 10 µM).
The remaining activity of `CC(C)(C)c1nc2c(s1)c1nc(N)ncc1c1ccc(NS(=O)(=O)c3c(F)cccc3F)c(F)c12` is reported as 82% (enzyme activity; inhibitor; radiometric; 1 µM).
The ΔTm of `CN1CCC2(CC1)NC(=O)c1c(c3ccc(Cl)c(Cl)c3n1C)C2C#N` (racemic) is reported as 0 °C (thermal stability; DSF; 10 µM).
For `O=C(Nc1cnn(-c2csc(C(=O)NC3COC3)c2)c1)Nc1c(F)cccc1Cl`, the remaining activity was 91.9% (enzyme activity; inhibitor; 5 µM).
